Data on 16 compounds can be found in ChEMBL document CHEMBL5230173, “Site-directed late-stage diversification of macrocyclic nannocystins facilitating anticancer SAR and mode of action studies” (RSC Med Chem, 2023).

Each structure is given as a SMILES string.

In one series the test system is HCT-8. As to the kind of experiment: Antiproliferative activity against human HCT-8 cells assessed as inhibition of cell growth incubated for 72 hrs by CCK-8 assay. The note with it: HCT-8, 72 h. In general terms: Formazan colour is commonly taken as a measure of viable cells.
A further series deals with MDA-MB-231. As to the kind of experiment: Antiproliferative activity against human MDA-MB-231 cells assessed as inhibition of cell growth incubated for 72 hrs by CCK-8 assay. The note with it: MDA-MB-231, 72 h.
Series [1] has as its system HCT-116. As to the kind of experiment: Antiproliferative activity against human HCT-116 cells assessed as inhibition of cell growth incubated for 72 hrs by CCK-8 assay. The note with it: HCT-116, 72 h.
The subject of series [2] is HCT-116. As to the kind of experiment: Antiproliferative activity against human HCT-116 cells assessed as inhibition of cell growth by Celltiter-Glo luminescence assay. The format is functional, cell-based.
Series [3] deals with HCT-116. As to the kind of experiment: Antiproliferative activity against human HCT-116 cells assessed as inhibition of cell growth by thymidine plus proliferation assay. The format is functional, cell-based.
Series [4] is described as follows: Drug localization in endoplasmic reticulum of human MDA-MB-231 cells at 500 nM incubated for 8 hrs by ER-tracker red based laser scanning confocal microscopic analysis. To be noted: mda-mb-231, 8 h, 0.5 µM. The series is classed as ADME, cell-based. A digest of the protocol:
(§1)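 HCT-8 (250 nM) and MDA-MB231 (500 nM) cells were seeded at 4 × 10^4 on slides for 24 h, then exposed to the probe for 8 h. After an HBSS wash, cells were stained with ER-Tracker Red for 20 min at 37 °C, washed twice with medium, and fixed in 4% formaldehyde for 2 min. Confocal imaging used probe ex 405/em 460 nm and tracker ex 587/em 615 nm.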

A short description of series [5]: Drug uptake in human MDA-MB-231 cells incubated for 1 hrs by laser scanning confocal microscopic analysis. The format is ADME, cell-based. The note with it: mda-mb-231, 1 h, dose 0.25-2 µM. A digest of the protocol:
(§2)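 MDA-MB231 cells were seeded at 6 × 10^4 on slides for 24 h in DMEM with 10% FBS. Cells were then PBS-washed twice, fixed in 4% formaldehyde for 2 min, and imaged by confocal microscopy (ex 405, em 460 nm).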

Series [6] in a line: Drug uptake in human MDA-MB-231 cells at 1 uM by laser scanning confocal microscopic analysis. The note with it: mda-mb-231, 1 h, TDE = time-dependent effect, time < 60 min. The format is ADME, cell-based. A digest of the protocol: as §2
Series [7] is described as follows: Drug uptake in human MDA-MB-231 cells measured after compound washout by laser scanning confocal microscopic analysis. The series is classed as ADME, cell-based.
Series [8] can be described thus: Drug localization in endoplasmic reticulum of human HCT-8 cells at 250 nM incubated for 8 hrs by ER-tracker red based laser scanning confocal microscopic analysis. The format is ADME, cell-based. The note with it: hct-8, 8 h, 0.25 µM. A digest of the protocol: as §1

For the compound `CC[C@H](C)[C@H]1C(=O)N[C@H](Cc2cc(Cl)c(O)c(Cl)c2)C(=O)N[C@@H](C(C)(C)O)C(=O)O[C@H](c2ccccc2)[C@H](C)/C=C/C=C(\C)[C@H](OC)C[C@@H]2O[C@@]2(C)C(=O)N1C`, the IC50 – broadly, the concentration needed to halve the response being measured – in the series with HCT-8 came to 10.9 nM; in the series on MDA-MB-231, 15.2 nM; in the series on HCT-116 [1], 4.2 nM; with HCT-116 [2] it was 2.6 nM; with HCT-116 [3], 1.2 nM.
As to `CC[C@H](C)[C@H]1C(=O)N[C@H](COC(=O)C2=CCC2)C(=O)N[C@@H](C(C)(C)O)C(=O)O[C@H](c2ccccc2)[C@H](C)/C=C/C=C(\C)[C@H](OC)C[C@@H]2O[C@@]2(C)C(=O)N1C`, the IC50 was 2.9 nM in the series with HCT-8, 43.5 nM in the series with MDA-MB-231 and 29.8 nM in the series on HCT-116 [1].
As to `CC[C@H](C)[C@H]1C(=O)N[C@H](COC(=O)c2ccccc2)C(=O)N[C@@H](C(C)(C)O)C(=O)O[C@H](c2ccccc2)[C@H](C)/C=C/C=C(\C)[C@H](OC)C[C@@H]2O[C@@]2(C)C(=O)N1C`, the half-maximal inhibitory concentration (IC50) with HCT-8 was found to be 23.4 nM; with MDA-MB-231 it was 40.1 nM; in the series with HCT-116 [1] it was 13.7 nM.
For `CC[C@H](C)[C@H]1C(=O)N[C@H](COC(=O)/C=C/c2ccccc2)C(=O)N[C@@H](C(C)(C)O)C(=O)O[C@H](c2ccccc2)[C@H](C)/C=C/C=C(\C)[C@H](OC)C[C@@H]2O[C@@]2(C)C(=O)N1C` the same measures were 27.6 nM, 45.8 nM and 18.7 nM.
Regarding `CC[C@H](C)[C@H]1C(=O)N[C@H](COC(=O)c2cc3ccc(N(CC)CC)cc3oc2=O)C(=O)N[C@@H](C(C)(C)O)C(=O)O[C@H](c2ccccc2)[C@H](C)/C=C/C=C(\C)[C@H](OC)C[C@@H]2O[C@@]2(C)C(=O)N1C`, the IC50 in the series on HCT-8 amounted to 52.3 nM; in the series with MDA-MB-231, 141 nM; in the series with HCT-116 [1], 136 nM. The Drug uptake result in series [4] is on record as “Active”; in series [5], “Dose-Dependent Effect”; in series [6], “Tde”; in series [7] it was “Active”; in series [8], “Active”.
Take `CC[C@H](C)[C@H]1C(=O)N[C@H](COC(=O)C2CCCCC2)C(=O)N[C@@H](C(C)(C)O)C(=O)O[C@H](c2ccccc2)[C@H](C)/C=C/C=C(\C)[C@H](OC)C[C@@H]2O[C@@]2(C)C(=O)N1C`: the IC50 was 44 nM in the series on HCT-8, 20.7 nM with MDA-MB-231 and 37.7 nM in the series with HCT-116 [1].
For `CCCCC(=O)OC[C@H]1NC(=O)[C@H]([C@@H](C)CC)N(C)C(=O)[C@]2(C)O[C@H]2C[C@@H](OC)/C(C)=C/C=C/[C@@H](C)[C@@H](c2ccccc2)OC(=O)[C@H](C(C)(C)O)NC1=O` the same measures were 18.4 nM, 46.2 nM and 27.1 nM.
The corresponding values for `CCCCCCCCCC(=O)OC[C@H]1NC(=O)[C@H]([C@@H](C)CC)N(C)C(=O)[C@]2(C)O[C@H]2C[C@@H](OC)/C(C)=C/C=C/[C@@H](C)[C@@H](c2ccccc2)OC(=O)[C@H](C(C)(C)O)NC1=O` are 16.7 nM, 97.4 nM and 76.6 nM.
With `C=CC(=O)OC[C@H]1NC(=O)[C@H]([C@@H](C)CC)N(C)C(=O)[C@]2(C)O[C@H]2C[C@@H](OC)/C(C)=C/C=C/[C@@H](C)[C@@H](c2ccccc2)OC(=O)[C@H](C(C)(C)O)NC1=O`, the IC50 with HCT-8 was found to be 35.5 nM; in the series with MDA-MB-231 it was 81.8 nM; in the series with HCT-116 [1], 51.9 nM.
For `CC[C@H](C)[C@H]1C(=O)N[C@H](COC(=O)c2ccncc2)C(=O)N[C@@H](C(C)(C)O)C(=O)O[C@H](c2ccccc2)[C@H](C)/C=C/C=C(\C)[C@H](OC)C[C@@H]2O[C@@]2(C)C(=O)N1C` the same measures were 57.4 nM, 32.3 nM and 10.3 nM.
The corresponding values for `CC[C@H](C)[C@H]1C(=O)N[C@H](COC(C)=O)C(=O)N[C@@H](C(C)(C)O)C(=O)O[C@H](c2ccccc2)[C@H](C)/C=C/C=C(\C)[C@H](OC)C[C@@H]2O[C@@]2(C)C(=O)N1C` are 24.3 nM, 17 nM and 17.5 nM.
For `CC[C@H](C)[C@H]1C(=O)N[C@H](COC(=O)/C=C/c2cc(F)cc(F)c2)C(=O)N[C@@H](C(C)(C)O)C(=O)O[C@H](c2ccccc2)[C@H](C)/C=C/C=C(\C)[C@H](OC)C[C@@H]2O[C@@]2(C)C(=O)N1C` the same measures were 24.9 nM, 78.8 nM and 23.5 nM.
In the case of `CC[C@H](C)[C@H]1C(=O)N[C@H](COC(=O)CCC(=O)O)C(=O)N[C@@H](C(C)(C)O)C(=O)O[C@H](c2ccccc2)[C@H](C)/C=C/C=C(\C)[C@H](OC)C[C@@H]2O[C@@]2(C)C(=O)N1C`, the IC50 in the series with HCT-8 was 115 nM; in the series with MDA-MB-231 it was 52.6 nM; in the series on HCT-116 [1] it was over 200 nM.
The corresponding values for `CC[C@H](C)[C@H]1C(=O)N[C@H](COC(=O)c2sc(C)nc2C)C(=O)N[C@@H](C(C)(C)O)C(=O)O[C@H](c2ccccc2)[C@H](C)/C=C/C=C(\C)[C@H](OC)C[C@@H]2O[C@@]2(C)C(=O)N1C` are 60.5 nM, 20.6 nM and 2.9 nM.
With `CC[C@H](C)[C@H]1C(=O)N[C@H](COC(=O)C2CC2)C(=O)N[C@@H](C(C)(C)O)C(=O)O[C@H](c2ccccc2)[C@H](C)/C=C/C=C(\C)[C@H](OC)C[C@@H]2O[C@@]2(C)C(=O)N1C`, the IC50 in the series on HCT-8 is 19.6 nM; in the series on MDA-MB-231, 61.8 nM; in the series with HCT-116 [1], 42.7 nM.
The corresponding values for `CC[C@H](C)[C@H]1C(=O)N[C@H](CO)C(=O)N[C@@H](C(C)(C)O)C(=O)O[C@H](c2ccccc2)[C@H](C)/C=C/C=C(\C)[C@H](OC)C[C@@H]2O[C@@]2(C)C(=O)N1C` are 32.2 nM, 29.4 nM and 37.6 nM.
